Bioassay records from PubChem.
Hits are enriched below; roughly 2.6% of the tested compounds scored in any of these assays.
PRMT1 inh: PRMT1 (human) inhibition, primary screen | Q99873 | recombinant PRMT1, activity-based probe fluorescence polarization | inhibition, % at 2.79 µM | actives 1.3% (n = 370,000) | AID 652257;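 active = inhibition above about 21% made by adding two undisclosed values, limit read from the data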
SIAE primary: inhibitors of human sialic acid acetylesterase SIAE. Q9HAT2. SIAE FP-Rh probe binding, fluorescence polarization. inhibition, % at 9.66 µM. actives 0.69% (n = 370,000). AID 1053197;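 active = inhibition above a cutoff: mean of compounds within the control limits plus 3 SD of those, cut at about 17% in these data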;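 also: 0% = plate median of compound wells and 100% = probe without SIAE protein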
TCR-CD3 inh: inhibitors of human TCR-CD3 interaction; TAMRA-labeled TCR probe fluorescence, biochemical; inhibition, % at 9.4 µM; actives 0.37% (n = 360,000); AID 651800; in the data active = inhibition above about 19%;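 also: recombinant mutant TCR 2C K166C tagged with TAMRA read by polarization; 0% = receptor in buffer alone and 100% = receptor with positive control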
ABHD4 inh: ABHD4 (mouse) inhibition, primary FP screen; Q8VD66; actives 0.54% (n = 370,000); inhibition, % at 8.92 µM; purified mABHD4, FP-Rh probe fluorescence polarization;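 active = inhibition exceeding the mean over every tested compound plus 3 SD, cut at about 30% in these data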;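 also: 0% = plate median of compound wells and 100% = S159A mutant with DMSO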
Target sequence (Q8VD66 whole entry, looked up): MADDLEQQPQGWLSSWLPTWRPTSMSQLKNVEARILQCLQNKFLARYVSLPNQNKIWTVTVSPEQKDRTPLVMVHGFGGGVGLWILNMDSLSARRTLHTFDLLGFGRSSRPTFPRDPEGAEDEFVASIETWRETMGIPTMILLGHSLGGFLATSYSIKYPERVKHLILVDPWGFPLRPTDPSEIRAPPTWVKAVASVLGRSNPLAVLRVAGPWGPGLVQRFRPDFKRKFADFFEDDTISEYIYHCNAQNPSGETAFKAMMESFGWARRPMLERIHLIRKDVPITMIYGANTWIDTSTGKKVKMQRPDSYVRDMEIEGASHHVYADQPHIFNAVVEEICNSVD
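Assay system: wild-type mouse ABHD4 protein; compound: single nominal dose of 8.92 µM, 0.89% DMSO final; schedule: 45 min + 60 min at 25 °C; measured by: FP readout, ex 525 nm / em 598 nm; evaluation: % inhibition of FP-Rh probe binding versus controls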
HTRA1 inhibitor: inhibitors of human serine peptidase HTRA1 | Q92743 | recombinant HTRA1, FP-rhodamine activity-based probe, fluorescence polarization | inhibition, % at 5.96 µM | actives 0.5% (n = 340,000) | AID 504803; in the data active = inhibition above about 36%;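 also: 0% = enzyme with DMSO and 100% = wells lacking enzyme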
SIAE confirm: confirmation of human SIAE inhibitors; SIAE FP-Rh activity-based probe, fluorescence polarization; shares compounds with SIAE primary; AID 1117263; actives 13% (n = 2,300); inhibition, % at 9.66 µM;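 active = mean inhibition of the replicates above the hit cutoff set in the primary screen, cut at about 17% in these data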;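 also: 0% = SIAE with DMSO and probe and 100% = probe without SIAE; inhibitors lower polarization as more probe stays unbound to SIAE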
Active calls of the source: *; x = no result shown.

SMILES	PRMT1 inh	SIAE primary	TCR-CD3 inh	ABHD4 inh	HTRA1 inhibitor	SIAE confirm
COc1ccccc1C(=O)NNC(=O)c1cc2ccccc2cc1O	1	5	12	29	14	x
O=C(/C=C/c1ccccc1)NC(=S)Nc1ccccc1O	4	24*	10	0	-15	-3
COC(=O)CCCCCc1ccc(C(C)=O)s1	-1	17*	3	1	4	6
O=[N+]([O-])c1ccc(N/N=C/c2cccc(O)c2)cc1	3	20*	-3	15	-2	-2
COc1ccc(CN(CCN2CCOCC2)C(=O)c2cc(F)ccc2F)cc1OC	-4	2	x	-1	x	x
CSc1nnc(C)c(/C=C/NOCc2ccc(Cl)cc2)n1	2	18*	8	5	-2	0
COc1cc(CNc2cccc3[nH]c(C(F)(F)F)nc23)cc(OC)c1	3	18*	-5	3	-10	8
CCOC(=O)C1=c2s/c(=C\c3ccncc3)c(=O)n2C(N)=C(C(=O)OC)C1c1ccncc1 (stereo not given)	2	6	1	-4	-4	x
CCN(CC(=O)NCc1ccc(Cl)cc1)C(=O)CCC(=O)c1ccc(F)cc1	-2	20*	1	2	-4	-2
CN(C)N1C(N)=C(C#N)C(c2ccccc2F)C2=C1CC(C)(C)CC2=O (stereo not given)	-1	25*	2	-1	9	3
COC(=O)C1CN(Cc2cn(CCOC(C)=O)nn2)CCS(=O)(=O)N1Cc1ccc(C)cc1 (stereo not given)	3	-2	x	0	x	x
CC(=O)CSc1ccc(S(=O)(=O)N2CCN(C)CC2)cn1	7	23*	-1	-1	1	-2
COc1ccc(N(C(=O)C(C)C)S(=O)(=O)c2cccs2)cc1	0	-8	-3	-1	8	x
C/C(=C/c1[nH]c(N)[n+](CC2CC2)c1Cc1ccccc1)Cn1[nH]c(=O)n(-c2ccccc2)c1=O	-4	7	x	8	x	x
COc1ccccc1C(=O)N1CCN(C(=O)[C@H]2O[C@@H](n3cnc(C(N)=O)n3)[C@H](O)[C@@H]2O)CC1	-7	19*	1	0	x	13
O=C(c1cccs1)C1CCN(c2ncnc3sccc23)CC1	-1	2	x	-4	x	x
Cc1ccc(C(=O)NN2C(=O)C3C4C=CC(C4)[C@@H]3C2=O)cc1 (stereo not given in full)	5	-4	-7	2	6	x
COCCN(CCOC)C(=S)Nc1cc(S(=O)(=O)N(C)C)ccc1C	-9	20*	6	2	-2	-4
CC[C@H](CCCc1ccc(F)cc1)CN(Cc1ccc(OC)cc1)S(=O)(=O)c1ccc(C)cc1	0	0	x	0	x	x
O=C(/C=C\c1ccco1)NC(=S)Nc1ccccc1O	12	-3	13	6	-8	x
COc1ccccc1OCCSc1nc2ccccc2n1CC(N)=O	-3	17*	3	-3	3	-2
Cc1nn(Cc2ccc(Cl)cc2Cl)c(C)c1NC(=O)C1C2CCC(O2)C1C(=O)O (stereo not given)	2	20*	4	0	-5	3
O=C1[C@@H]2CSCN2C(=O)CN1Cc1ccccc1F	-8	19*	2	0	-1	3
CS/C(N)=N/N=C/c1cc(C)ccc1O	-3	4	2	1	0	x
COC(=O)C1CCCN(C(=O)C2CCN(S(=O)(=O)c3ccc([N+](=O)[O-])cc3)CC2)C1 (stereo not given)	0	-2	x	3	x	x
O=C(Nc1ccc2ccccc2c1)c1cccc([N+](=O)[O-])c1	-4	29*	12	-8	-17	-29
O=C(c1ccncc1)N1CCN(S(=O)(=O)c2ccccc2Br)CC1	3	18*	0	2	4	1
O=c1c2ccccc2oc2cc(Br)ccc12	0	20*	2	2	-14	4
CC[n+]1c(S(=O)(=O)[O-])ccc2ccc(C)cc21	5	-8	-6	-14	1	x
